Laboratory results taken from ChEMBL document CHEMBL4706730, “A Set of Highly Sensitive Sirtuin Fluorescence Probes for Screening Small-Molecular Sirtuin Defatty-Acylase Inhibitors” (ACS Med Chem Lett, 2021).
Active and inactive are the calls of the source. No cut-off for these calls is given here. Numbered stars: 1 amine (or outer) side, 2 acyl side, 3 side chain; on linkers, the order of the positions; unused ones are H or OH. Square brackets hold non-standard residues; d marks the D form. Peptide text beside a SMILES is read from it. * marks the point of attachment. Lys(thiomyristoyl) = CCCCCCCCCCCCCC(=S)NCCCC[C@H](N)C(=O)O; X1 = O=C(O)c1cc(NC(=S)*)ccc1-c1c2ccc(=O)cc-2oc2cc(O)ccc12; X2 = CN(CCC(=O)*)c1ccc(/N=N/c2ccc([N+](=O)[O-])cc2)cc1; Achc(trans-4) = O=C([C@H]1CC[C@H](N[*:1])CC1)[*:2]; X5 = O=C(Cc1ccc(/N=N/c2ccc(O)cc2)cc1)*

Assays:
[1] = molecular target: T1, NAD-dependent protein deacetylase sirtuin-2 (Homo sapiens, UniProt Q8IXJ6); assay: (§1) Inhibition of 5-(3-((1r,4r)-4-((5S,8S,11S,14S,17S,20S,29S)-11-((1H-imidazol-4-yl)methyl)-1,33-diamino-5-carbamoyl-17-(4-(4-(4-((4-(dimethylamino)phenyl)diazenyl)phenyl)butanamido)butyl)-8,14-bis(3-guanidinopropyl)-20-methyl-7,10,13,16,19,22,25,28-octaoxo-6,9,12,15,18,21,24,27-octaazatritriacontan-29-ylcarbamoyl)cyclohexyl)thioureido)-2-(6-hydroxy-3-oxo-3H-xanthen-9-yl)benzoic acid binding to SIRT2 (unknown origin) measured after 2 hrs in presence of NAD+ by fluorometric method
T1 sequence (Q8IXJ6 whole entry): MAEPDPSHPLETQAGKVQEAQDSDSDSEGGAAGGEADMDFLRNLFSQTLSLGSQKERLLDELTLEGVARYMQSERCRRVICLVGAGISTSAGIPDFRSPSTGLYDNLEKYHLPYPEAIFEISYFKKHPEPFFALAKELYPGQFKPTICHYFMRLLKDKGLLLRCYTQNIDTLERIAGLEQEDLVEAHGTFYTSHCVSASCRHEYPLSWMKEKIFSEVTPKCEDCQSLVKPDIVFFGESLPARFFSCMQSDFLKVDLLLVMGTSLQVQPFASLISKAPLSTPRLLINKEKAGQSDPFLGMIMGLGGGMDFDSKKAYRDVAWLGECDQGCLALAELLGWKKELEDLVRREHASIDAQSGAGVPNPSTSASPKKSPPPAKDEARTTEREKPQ
How it was run: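 The second screen used the same SIRT2 one-step FRET probe conditions, validated at 2.92 nM SIRT2. Compounds were tested over a range of concentrations to check dose-dependency, and the IC50 was derived from the dose–response curve.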

[2] = molecular target: NAD-dependent protein deacylase sirtuin-6 (Homo sapiens) (UniProt Q8N6T7); assay: Inhibition of 5-[[(1r,4r)-4-[[(1S)-4-amino-1-[[(1S,2R)-1-[[(1S)-2-[[(1S)-1-[[(1S)-1-[[(1S)-2-[[(1S,2R)-1-[[2-(carboxymethylamino)-2-oxoethyl]carbamoyl]-2-hydroxypropyl]amino]-1-(hydroxymethyl)-2-oxoethyl]carbamoyl]-5-[3-[N-methyl-4-[(4-nitrophenyl)azo]anilino]propanoylamino]pentyl]carbamoyl]-4-guanidinobutyl]amino]-1-methyl-2-oxoethyl]carbamoyl]-2-hydroxypropyl]carbamoyl]-4-oxobutyl]carbamoyl]cycl …
Target sequence in this assay (Q8N6T7 whole entry, looked up): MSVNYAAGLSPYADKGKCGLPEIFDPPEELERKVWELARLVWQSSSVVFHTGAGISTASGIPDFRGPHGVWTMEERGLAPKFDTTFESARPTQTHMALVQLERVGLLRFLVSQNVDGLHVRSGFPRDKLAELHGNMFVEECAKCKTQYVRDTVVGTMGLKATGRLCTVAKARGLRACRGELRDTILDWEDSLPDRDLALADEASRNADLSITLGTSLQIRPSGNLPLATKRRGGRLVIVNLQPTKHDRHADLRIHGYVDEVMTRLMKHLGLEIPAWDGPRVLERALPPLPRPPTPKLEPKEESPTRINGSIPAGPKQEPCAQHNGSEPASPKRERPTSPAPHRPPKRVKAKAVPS

[3] = molecular target: T2, NAD-dependent protein deacetylase sirtuin-2 (Homo sapiens) (UniProt Q8IXJ6); assay: as §1, with “origin) at 10 uM” for “origin)”, “method relative to control” for “method”
T2 sequence (whole entry): T1 sequence (Q8IXJ6 whole entry)
How it was run: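 In the primary library screen, 384-well plates held SIRT2 with the Dabcyl-BH/H4K16 one-step FRET probe. Each compound was tested at 10 μM with 0.5% DMSO, and inhibition was taken from the fluorescence signal.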

[4] = molecular target: NAD-dependent protein deacylase sirtuin-6 (Homo sapiens) (UniProt Q8N6T7); assay: Binding affinity to SIRT6 (unknown origin) assessed as increase in fluorescence intensity at 2.5 uM measured at 5 mins interval for 1 hr in presence of NAD+ by fluorometric method relative to control
How it was run: (§2)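 Each FITC/quencher FRET peptide probe was incubated with recombinant SIRT1–7 in 96-well half-area plates at 37 °C for 1 h. The fluorescence increase is reported as a fold change, SIRT(+) signal over SIRT(−) signal, after 1 h.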
Target sequence in this assay (Q8N6T7 whole entry): as the sequence (Q8N6T7 whole entry, looked up) above

[5] = molecular target: T2, NAD-dependent protein deacetylase sirtuin-2 (Homo sapiens); assay: Binding affinity to SIRT2 (unknown origin) assessed as increase in fluorescence intensity measured at 5 mins interval for 1 hr in presence of NAD+ by fluorometric method
[6] = molecular target: T3, NAD-dependent protein deacetylase sirtuin-1 (Homo sapiens) (UniProt Q96EB6); assay: Binding affinity to SIRT1 (unknown origin) assessed as increase in fluorescence intensity at 2.5 uM measured at 5 mins interval for 1 hr in presence of NAD+ by fluorometric method relative to control; how it was run: as §2
T3 sequence (whole entry): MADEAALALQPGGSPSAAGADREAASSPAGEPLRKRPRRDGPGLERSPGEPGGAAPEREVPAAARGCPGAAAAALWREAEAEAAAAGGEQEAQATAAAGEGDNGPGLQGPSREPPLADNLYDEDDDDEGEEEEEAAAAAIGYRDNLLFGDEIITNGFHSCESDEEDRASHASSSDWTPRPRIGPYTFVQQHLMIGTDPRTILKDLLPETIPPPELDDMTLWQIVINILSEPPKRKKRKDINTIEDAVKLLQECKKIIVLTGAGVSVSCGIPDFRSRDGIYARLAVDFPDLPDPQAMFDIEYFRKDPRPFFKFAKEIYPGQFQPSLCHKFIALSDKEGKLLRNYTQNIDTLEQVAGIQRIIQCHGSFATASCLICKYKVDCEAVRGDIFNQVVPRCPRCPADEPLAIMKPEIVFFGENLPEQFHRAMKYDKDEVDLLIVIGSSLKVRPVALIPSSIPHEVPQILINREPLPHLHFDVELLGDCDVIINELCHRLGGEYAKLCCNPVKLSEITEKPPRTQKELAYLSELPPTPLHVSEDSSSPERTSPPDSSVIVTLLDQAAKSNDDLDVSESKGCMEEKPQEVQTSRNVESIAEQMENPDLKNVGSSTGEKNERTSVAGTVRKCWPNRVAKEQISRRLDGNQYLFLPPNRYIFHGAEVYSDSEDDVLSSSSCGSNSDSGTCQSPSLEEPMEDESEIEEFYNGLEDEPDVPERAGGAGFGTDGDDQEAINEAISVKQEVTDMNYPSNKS

[7] = molecular target: NAD-dependent protein deacylase sirtuin-5, mitochondrial (Homo sapiens) (UniProt Q9NXA8); assay: Binding affinity to SIRT5 (unknown origin) assessed as increase in fluorescence intensity at 2.5 uM measured at 5 mins interval for 1 hr in presence of NAD+ by fluorometric method relative to control; how it was run: as §2
[8] = molecular target: T2, NAD-dependent protein deacetylase sirtuin-2 (Homo sapiens); assay: Binding affinity to SIRT2 (unknown origin) assessed as increase in fluorescence intensity at 2.5 uM measured at 5 mins interval for 1 hr in presence of NAD+ by fluorometric method relative to control; how it was run: as §2
[9] = molecular target: T4, NAD-dependent protein deacetylase sirtuin-7 (Homo sapiens) (UniProt Q9NRC8); assay: Binding affinity to SIRT7 (unknown origin) assessed as increase in fluorescence intensity at 2.5 uM measured at 5 mins interval for 1 hr in presence of NAD+ by fluorometric method relative to control; how it was run: as §2
T4 sequence (whole entry): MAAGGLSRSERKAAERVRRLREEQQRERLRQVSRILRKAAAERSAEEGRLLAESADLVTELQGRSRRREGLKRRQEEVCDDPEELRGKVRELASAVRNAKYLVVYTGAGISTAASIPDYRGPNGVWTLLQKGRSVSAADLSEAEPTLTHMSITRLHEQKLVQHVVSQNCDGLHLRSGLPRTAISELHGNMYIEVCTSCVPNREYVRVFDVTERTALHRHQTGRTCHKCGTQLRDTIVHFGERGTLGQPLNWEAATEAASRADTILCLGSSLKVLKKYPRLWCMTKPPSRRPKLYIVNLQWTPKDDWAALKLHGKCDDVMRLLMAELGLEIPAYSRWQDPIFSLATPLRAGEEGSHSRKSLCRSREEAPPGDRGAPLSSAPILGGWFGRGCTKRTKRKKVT

[10] = molecular target: T5, NAD-dependent protein lipoamidase sirtuin-4, mitochondrial (Homo sapiens) (UniProt Q9Y6E7); assay: Binding affinity to SIRT4 (unknown origin) assessed as increase in fluorescence intensity at 2.5 uM measured at 5 mins interval for 1 hr in presence of NAD+ by fluorometric method relative to control; how it was run: as §2
T5 sequence (whole entry): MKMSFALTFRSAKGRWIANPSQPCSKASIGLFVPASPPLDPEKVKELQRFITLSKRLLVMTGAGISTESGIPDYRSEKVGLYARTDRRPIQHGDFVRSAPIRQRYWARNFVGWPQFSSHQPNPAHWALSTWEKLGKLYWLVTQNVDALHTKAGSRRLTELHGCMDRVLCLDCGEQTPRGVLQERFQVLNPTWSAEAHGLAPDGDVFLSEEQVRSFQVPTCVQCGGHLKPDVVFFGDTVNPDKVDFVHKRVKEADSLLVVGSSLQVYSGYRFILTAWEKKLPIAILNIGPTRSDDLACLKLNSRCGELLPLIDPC

[11] = molecular target: T2, NAD-dependent protein deacetylase sirtuin-2 (Homo sapiens); assay: Binding affinity to SIRT2 (unknown origin) assessed as increase in fluorescence intensity at 2.92 to 8.75 nM measured at 5 mins interval for 4 hrs in presence of NAD+ by fluorometric method; conditions: dose 2.92-8.75 nM
[12] = molecular target: T6, NAD-dependent protein deacetylase sirtuin-3, mitochondrial (Homo sapiens) (UniProt Q9NTG7); assay: Binding affinity to SIRT3 (unknown origin) assessed as increase in fluorescence intensity at 2.5 uM measured at 5 mins interval for 1 hr in presence of NAD+ by fluorometric method relative to control; how it was run: as §2
T6 sequence (whole entry): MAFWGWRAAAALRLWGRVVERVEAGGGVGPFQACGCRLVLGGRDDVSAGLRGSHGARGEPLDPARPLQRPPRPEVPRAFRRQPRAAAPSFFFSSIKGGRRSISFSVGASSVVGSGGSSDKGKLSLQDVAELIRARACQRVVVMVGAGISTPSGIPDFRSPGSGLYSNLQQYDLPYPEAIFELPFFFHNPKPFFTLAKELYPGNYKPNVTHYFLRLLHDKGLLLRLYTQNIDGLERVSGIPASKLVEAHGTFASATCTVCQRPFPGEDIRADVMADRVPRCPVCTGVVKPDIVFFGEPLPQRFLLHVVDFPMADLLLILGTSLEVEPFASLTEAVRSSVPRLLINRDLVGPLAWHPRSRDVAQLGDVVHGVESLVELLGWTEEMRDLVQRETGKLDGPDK

NAD-dependent protein deacylase sirtuin-5, mitochondrial (Homo sapiens), sequence (Q9NXA8 37-310 limits assumed): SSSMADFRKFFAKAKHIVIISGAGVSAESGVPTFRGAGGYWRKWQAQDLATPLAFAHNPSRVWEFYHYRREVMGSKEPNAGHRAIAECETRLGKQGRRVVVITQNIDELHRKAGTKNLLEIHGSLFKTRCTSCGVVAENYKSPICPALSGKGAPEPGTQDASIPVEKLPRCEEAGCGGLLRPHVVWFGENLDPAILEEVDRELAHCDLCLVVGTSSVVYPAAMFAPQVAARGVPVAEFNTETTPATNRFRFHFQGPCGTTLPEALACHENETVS

Row | Compound | fold change (FC) [4] | fold change (FC) [6] | fold change (FC) [7] | fold change (FC) [8] | fold change (FC) [9] | fold change (FC) [10] | further results
1 | CC[C@H](C)[C@H](NC(=O)[C@H](CCCNC(=N)N)NC(C)=O)C(=O)N[C@@H](CCCCNC(=O)Cc1ccc(/N=N/c2ccc(O)cc2)cc1)C(=O)N[C@@H](CCCNC(=N)N)C(=O)N[C@@H](Cc1ccc(O)cc1)C(N)=O (Ac-RIK(X5)RY-NH2) |  |  |  |  |  |  | IC50 [1]: 7 nM
2 | CCCCCCCCCCCCCC(=S)NCCCC[C@H](NC(=O)[C@@H](NC(=O)[C@H](CCCNC(=N)N)NC(C)=O)[C@@H](C)CC)C(=O)N[C@@H](CCCNC(=N)N)C(=O)N[C@@H](Cc1ccc(O)cc1)C(N)=O (Ac-RI[Lys(thiomyristoyl)]RY-NH2) |  |  |  |  |  |  | IC50 [2]: 100 nM
3 | O=C1CCCCC1C1(O)C(=O)Nc2ccccc21 (stereo unspecified) |  |  |  |  |  |  | inhibition [3]: > 35%
4 | C[C@H](NC(=O)CNC(=O)CNC(=O)[C@H](CCCCN)NC(=O)[C@H]1CC[C@H](NC(=S)Nc2ccc(-c3c4ccc(=O)cc-4oc4cc(O)ccc34)c(C(=O)O)c2)CC1)C(=O)N[C@@H](CCCCNC(=O)CCCc1ccc(/N=N/c2ccc(N(C)C)cc2)cc1)C(=O)N[C@@H](CCCNC(=N)N)C(=O)N[C@@H](Cc1c[nH]cn1)C(=O)N[C@@H](CCCNC(=N)N)C(=O)N[C@@H](CCCCN)C(N)=O | 2.21 | 14.2 | 1.06 | 12 | 1 | 1.11 | Activity [5]: Dose-dependent effect; Activity [11]: Active
5 | C[C@H](NC(=O)CNC(=O)CNC(=O)[C@H]1CC[C@H](NC(=S)Nc2ccc(-c3c4ccc(=O)cc-4oc4cc(O)ccc34)c(C(=O)O)c2)CC1)C(=O)N[C@@H](CCCCNC(=O)CCc1ccc(/N=N/c2ccc(N(C)C)cc2)cc1)C(=O)N[C@@H](CCCNC(=N)N)C(=O)N[C@@H](Cc1c[nH]cn1)C(=O)N[C@@H](CCCNC(=N)N)C(N)=O | 1.05 | 10.9 | 1.03 | 4.72 | 1.01 | 0.92 | fold change (FC) [12]: 5.45
6 | CC[C@H](C)[C@H](NC(=O)[C@H](CCCNC(=N)N)NC(=O)[C@H](Cc1ccc(O)cc1)NC(=O)[C@H](CC(=O)O)NC(=O)[C@H]1CC[C@H](NC(=S)Nc2ccc(-c3c4ccc(=O)cc-4oc4cc(O)ccc34)c(C(=O)O)c2)CC1)C(=O)N[C@@H](CCCCNC(=O)CCN(C)c1ccc(/N=N/c2ccc([N+](=O)[O-])cc2)cc1)C(=O)N[C@@H](CCCNC(=N)N)C(=O)N[C@@H](Cc1ccc(O)cc1)C(=O)N[C@@H](Cc1c[nH]cn1)C(=O)N[C@H](C(N)=O)[C@@H](C)O (X1-[Achc(trans-4)]DYRIK(X2)RYHT-NH2) | 1.19 | 5.85 | 1.15 | 6.97 | 1.05 | 1.25 | fold change (FC) [12]: 26.7
7 | C=C(C)Cn1c(NCCO)nc2c1c(=O)[nH]c(=O)n2C |  |  |  |  |  |  | inhibition [3]: > 35%
